Measurements collected from several papers.
Protocols differ between the studies behind these lines.
PDE10A: cAMP and cAMP-inhibited cGMP 3',5'-cyclic phosphodiesterase 10A (PDE10A, Homo sapiens, UniProt Q9Y233)
SLC6A3: Sodium-dependent dopamine transporter (SLC6A3, Homo sapiens, UniProt Q01959)
DRD3: D(3) dopamine receptor (DRD3, Homo sapiens, UniProt P35462)

`COc1cc2ncnc(Cc3cccc(-c4ccccc4OC)c3)c2cc1OC` gave an inhibition of 31% (PDE10A; enzyme activity; inhibitor; FP; 0.1 µM).
The inhibition of `CN(C)CCOC(=O)COc1ccc(Cl)cc1` is reported as 3.65% (Peroxisome proliferator-activated receptor gamma (PPARG, Homo sapiens, UniProt P37231); cell-free assay; TR-FRET; 1 µM).
For `CC(C)C[C@H](NC(=O)[C@@H](NC(=O)[C@@H](NC(=O)[C@@H]1CCCN1C(=O)[C@@H](N)CCC(=O)O)C(C)C)[C@@H](C)O)C(=O)N[C@H](C(=O)O)[C@@H](C)O`, the inhibition was 47.2% (Angiotensin-converting enzyme (ACE, Homo sapiens, UniProt P12821); enzyme activity; inhibitor; 1.4 mM).
`c1ccc(-c2cccc(Cc3nccc4ccccc34)c2)cc1` gave an inhibition of 0% (PDE10A; enzyme activity; inhibitor; FP; 0.1 µM).
With `CCOC(=O)[C@@]12C[C@@H]1[C@@H](n1cnc3c(Nc4ccccc4)nc(C#Cc4ccc(Cl)s4)nc31)[C@H](O)[C@@H]2O` the inhibition was 89% (SLC6A3; ligand displacement; radioligand; 10 µM).
The inhibition of `c1ccc2c(Cc3ccc4cnn(C5COC5)c4c3)nccc2c1` is reported as 6% (PDE10A; enzyme activity; inhibitor; FP; 0.1 µM).
`N#CC[C@@]12C[C@@H]1[C@@H](n1cnc3c(NCCCCCc4ccccc4)nc(C#Cc4ccc(Cl)s4)nc31)[C@H](O)[C@@H]2O` gave an inhibition of 7% (SLC6A3; ligand displacement; radioligand; 10 µM).
For `CCN1/C(=C/C(C)=O)Sc2ccc(F)cc21`, the inhibition was 0% (DRD3; ligand displacement; radioligand; 10 µM).
With `COc1cc2ncnc(Cc3cccc4ccccc34)c2cc1OC` the inhibition was 56% (PDE10A; enzyme activity; inhibitor; FP; 0.1 µM).
The inhibition of `CNC(=O)[C@@]12C[C@@H]1[C@@H](n1cnc3c(NCc4cccc(Cl)c4)nc(C#Cc4ccc(Cl)s4)nc31)[C@H](O)[C@@H]2O` is reported as 75% (SLC6A3; ligand displacement; radioligand; 10 µM).
With `Cc1cc(O)c(-c2ccc([C@@H](C)CN(C)C)cc2)c2c1[nH]c(=O)c1sccc12` the inhibition was -4.58% (Ephrin type-B receptor 4 (EPHB4, Homo sapiens, UniProt P54760); cell-free assay; inhibitor; 0.1 µM).
For `Cc1cc(F)cc2c(CCC(=O)N[C@@H]3C(=O)NC[C@H]3O)c(-c3ccc(F)cc3)[nH]c12`, the inhibition was 17% (SLC6A3; cell-free assay; 10 µM).
`CCOC(=O)[C@@]12C[C@@H]1[C@@H](n1cnc3c(NCc4cccc(Cl)c4)nc(I)nc31)[C@H](O)[C@@H]2O` gave an inhibition of 37% (SLC6A3; ligand displacement; radioligand; 10 µM).
For `COc1ccc(-c2cccc(Cc3ncnc4cc(OC)c(OC)cc34)c2)cc1OC`, the inhibition was 85% (PDE10A; enzyme activity; inhibitor; FP; 0.1 µM).
The inhibition of `CCOC(=O)[C@@]12C[C@@H]1[C@@H](n1cnc3c(NCCCCCc4ccccc4)nc(I)nc31)[C@H](O)[C@@H]2O` is reported as 85% (SLC6A3; ligand displacement; radioligand; 10 µM).
For `COc1ccc2c(Cc3cccc(-c4ccccc4)c3)nccc2c1`, the inhibition was 3% (PDE10A; enzyme activity; inhibitor; FP; 0.1 µM).
For `NC/C(=C\F)COc1cccc(Cn2c(=S)[nH]c(=O)c3[nH]cnc32)c1`, the inhibition was less than 50% (DRD3; ligand displacement; radioligand; 10 µM).
`OC[C@@]12C[C@@H]1[C@@H](n1cnc3c(NCCCCCCc4ccccc4)nc(I)nc31)[C@H](O)[C@@H]2O` has an inhibition of 79% (SLC6A3; ligand displacement; radioligand; 10 µM).
`C#Cc1cc(-c2cc(Nc3nc(N[C@@H](C)c4ccc(F)cn4)ncc3Cl)n[nH]2)ccc1C=O` has an inhibition of 73.3% (Activated CDC42 kinase 1 (TNK2, Homo sapiens, UniProt Q07912); enzyme activity; inhibitor; 0.2 µM).
